Calls of active or inactive are those of the source. No cut-off for these calls is given here.
How the values were obtained:
[1] = target: NACHT, LRR and PYD domains-containing protein 3 (Mus musculus) (UniProt Q8R4B8); assay: Inhibition of NLRP3 inflammasome activation in mouse J774.A1 cells assessed as reduction in cleaved GSDMD production at 50 to 200 nM pretreated for 1 hr followed by nigericin treatment for 1 hr by Western blot analysis; type: cell-based; conditions: dose 50-200 nM, time 2.0 hrs
NACHT, LRR and PYD domains-containing protein 3 (Mus musculus), sequence (Q8R4B8 whole entry, the tested form may be a part): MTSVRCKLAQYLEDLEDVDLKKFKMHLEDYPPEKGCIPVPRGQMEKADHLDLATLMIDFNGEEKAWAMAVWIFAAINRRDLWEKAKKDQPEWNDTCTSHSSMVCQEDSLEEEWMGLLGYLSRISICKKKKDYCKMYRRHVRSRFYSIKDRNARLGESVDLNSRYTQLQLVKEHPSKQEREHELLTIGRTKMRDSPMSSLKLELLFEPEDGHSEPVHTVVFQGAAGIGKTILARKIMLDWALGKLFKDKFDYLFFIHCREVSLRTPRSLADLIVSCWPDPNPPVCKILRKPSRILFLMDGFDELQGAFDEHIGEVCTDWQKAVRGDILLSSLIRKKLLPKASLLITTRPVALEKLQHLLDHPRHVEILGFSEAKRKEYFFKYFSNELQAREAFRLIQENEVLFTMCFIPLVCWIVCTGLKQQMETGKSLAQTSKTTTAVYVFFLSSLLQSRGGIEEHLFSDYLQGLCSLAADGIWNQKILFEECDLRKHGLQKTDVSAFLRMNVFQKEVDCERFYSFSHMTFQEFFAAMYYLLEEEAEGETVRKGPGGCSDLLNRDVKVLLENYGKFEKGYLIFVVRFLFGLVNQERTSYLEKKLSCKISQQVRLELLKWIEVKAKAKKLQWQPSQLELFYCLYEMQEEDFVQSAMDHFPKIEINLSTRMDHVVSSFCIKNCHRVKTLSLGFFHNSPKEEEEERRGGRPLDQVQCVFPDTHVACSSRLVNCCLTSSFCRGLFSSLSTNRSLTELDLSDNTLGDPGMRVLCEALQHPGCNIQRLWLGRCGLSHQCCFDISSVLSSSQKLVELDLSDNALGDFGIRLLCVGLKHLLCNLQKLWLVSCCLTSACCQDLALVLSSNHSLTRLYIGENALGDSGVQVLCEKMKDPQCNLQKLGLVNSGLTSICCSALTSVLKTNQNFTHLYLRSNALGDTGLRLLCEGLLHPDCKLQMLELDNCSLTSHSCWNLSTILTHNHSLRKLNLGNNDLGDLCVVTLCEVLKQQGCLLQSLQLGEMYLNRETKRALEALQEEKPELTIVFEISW
Procedure, shortened: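 J774A.1 cells, LPS 1 μg mL−1 for 5 h, compound exposure, nigericin 10 μM 1 h. RIPA lysis with protease inhibitor and BCA quantitation, then SDS-PAGE/PVDF. Blocked 5% milk, primary antibodies overnight at 4 °C, HRP secondaries, ECL detection.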

[2] = target: T1, Interferon-inducible protein AIM2 (Mus musculus) (UniProt Q91VJ1); assay: Inhibition of AIM2 inflammasome activation in mouse BMDM cells assessed as reduction in LPS-stimulated IL-1beta level at 50 to 200 nM pretreated for 1 hr followed by poly(dA/dT) treatment for 4 hrs by ELISA; type: cell-based; conditions: dose 50-200 nM, time 5.0 hrs
T1 sequence (whole entry): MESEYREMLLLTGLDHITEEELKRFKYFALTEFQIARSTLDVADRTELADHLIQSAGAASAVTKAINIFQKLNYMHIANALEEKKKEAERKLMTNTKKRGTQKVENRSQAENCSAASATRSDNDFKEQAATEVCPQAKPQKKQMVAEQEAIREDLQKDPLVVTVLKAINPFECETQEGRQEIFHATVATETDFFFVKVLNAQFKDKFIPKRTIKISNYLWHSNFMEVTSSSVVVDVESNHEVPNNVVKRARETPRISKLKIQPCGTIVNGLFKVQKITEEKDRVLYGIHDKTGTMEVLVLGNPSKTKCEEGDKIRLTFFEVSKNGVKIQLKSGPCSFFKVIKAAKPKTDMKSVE
Procedure, shortened: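 BMDMs (RPMI 1640, 10% FBS, Glutamax, 20 ng mL−1 M-CSF) primed with 0.5 μg mL−1 LPS for 3 h, then compound for 1 h. Stimulated 4 h with FLA-ST Ultrapure 2.5 μg mL−1 (NLRC4) or poly(dA/dT) 0.25 μg mL−1 (AIM2). IL-1β measured by ELISA.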

[3] = target: T2, Signal transducer and activator of transcription 1 (Mus musculus) (UniProt P42225); assay: Inhibition of STAT1 expression in LPS-treated mouse J774.A1 cells assessed as reduction in STAT1 phosphorylation at 50 to 200 nM treated for 1 hr by Western blot analysis; type: cell-based; conditions: dose 50-200 nM
T2 sequence (whole entry): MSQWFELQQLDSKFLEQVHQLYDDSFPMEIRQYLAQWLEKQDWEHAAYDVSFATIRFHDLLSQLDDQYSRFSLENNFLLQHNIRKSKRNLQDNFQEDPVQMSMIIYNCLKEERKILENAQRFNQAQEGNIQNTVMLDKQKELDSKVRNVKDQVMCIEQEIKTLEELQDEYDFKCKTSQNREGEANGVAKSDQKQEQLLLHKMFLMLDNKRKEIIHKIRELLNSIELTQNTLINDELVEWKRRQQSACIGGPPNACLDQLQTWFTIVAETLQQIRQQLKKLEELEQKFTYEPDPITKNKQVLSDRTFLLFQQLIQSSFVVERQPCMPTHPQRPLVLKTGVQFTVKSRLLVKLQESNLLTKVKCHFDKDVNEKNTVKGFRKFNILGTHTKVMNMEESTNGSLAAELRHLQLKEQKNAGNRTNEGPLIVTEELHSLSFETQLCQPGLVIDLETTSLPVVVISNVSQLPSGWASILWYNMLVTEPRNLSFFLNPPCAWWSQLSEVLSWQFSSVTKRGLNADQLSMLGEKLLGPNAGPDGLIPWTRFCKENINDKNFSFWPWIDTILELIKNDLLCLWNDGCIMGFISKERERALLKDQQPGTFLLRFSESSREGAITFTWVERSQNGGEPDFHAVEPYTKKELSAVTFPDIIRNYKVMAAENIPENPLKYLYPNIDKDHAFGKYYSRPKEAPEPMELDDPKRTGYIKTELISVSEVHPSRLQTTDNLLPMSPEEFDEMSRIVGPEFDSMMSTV
Procedure, shortened: (§1)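 J774A.1 cells pretreated with LPS and compound, lysed in RIPA. pSTAT1, STAT1, pSTAT3, STAT3, pSTAT5 and STAT5 detected by SDS-PAGE western blot with ECL.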

J774.A1 = assay: Inhibition of STAT5 expression in LPS-treated mouse J774.A1 cells assessed as reduction in STAT5 phosphorylation at 50 to 200 nM treated for 1 hr by Western blot analysis; type: cell-based; conditions: dose 50-200 nM; procedure, shortened: as §1
[4] = Toxicity in mouse assessed as inactive state of animal at 2 mg/kg/day, ip treated for 7 days; type: organism-based; conditions: in vivo, 168 h, time 7 day
Procedure, shortened: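 Preliminary tolerability study: mice (n = 2) injected intraperitoneally at 2 mg kg−1 per day for 7 days. General state and activity observed.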

Mus musculus = assay: Anti-colitis activity against DSS-induced ulcerative colitis mouse model assessed as increase in body weight at 0.2 to 0.6 mg/kg, ip treated every 72 hrs for 9 days; type: functional, organism-based; conditions: dose 0.2-0.6 mg/kg, time 9.0 day
Procedure, shortened: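 Mice given 2.5% DSS water days 1–7, then water to day 9. Dosing: i.p. 0.2 or 0.6 mg kg−1 in 50% PEG300 on days 2, 5, 8. Body weight and fecal occult blood scored daily. Colon length measured after sacrifice on day 9. Mean ± s.e.m.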

Colon [5] = assay: Downregulation of IL-6 level in colon tissue of DSS-induced ulcerative colitis mouse model at 0.2 to 0.6 mg/kg, ip treated every 72 hrs for 9 days by ELISA; type: functional, organism-based; conditions: dose 0.2-0.6 mg/kg, time 9.0 day
Procedure, shortened: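 Colitis induced with 2.5% DSS in drinking water on days 1–7, plain water days 8–9. Compound given i.p. at 0.2 and 0.6 mg kg−1 in 50% PEG300 on days 2, 5 and 8. Mice killed on day 9; colon tissue cytokines measured by ELISA. Mean ± s.e.m.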

Colon [6] = assay: Anti-colitis activity against DSS-induced ulcerative colitis mouse model assessed as increase in crypt architecture in colon tissue at 0.2 to 0.6 mg/kg, ip treated every 72 hrs for 9 days by H and E staining based analysis; type: functional, organism-based; conditions: dose 0.2-0.6 mg/kg, time 9.0 day
Procedure, shortened: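 Colons were taken on day 9 from 2.5% DSS-fed mice (DSS days 1–7). Dosing was i.p. 0.2 or 0.6 mg kg−1 in 50% PEG300 on days 2, 5, 8. H&E-stained sections imaged at ×20 and scored for inflammatory infiltration, goblet cell depletion and crypt loss.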

Intestine = assay: Anti-colitis activity against DSS-induced ulcerative colitis mouse model assessed as decrease in STAT-5 level in intestinal tissue at 0.2 to 0.6 mg/kg, ip treated every 72 hrs for 9 days by Western blot analysis; type: functional, organism-based; conditions: dose 0.2-0.6 mg/kg, time 9.0 day
Procedure, shortened: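 DSS model (2.5% in drinking water days 1–7, water days 8–9). Dosing was i.p. at 0.2 and 0.6 mg kg−1 in 50% PEG300 on days 2, 5, 8. Intestinal tissue taken at sacrifice on day 9. Lysed in RIPA with protease inhibitor and BCA-quantified, then run on SDS-PAGE/PVDF and probed for STAT1, STAT3, STAT5 and caspase-1. ECL detection.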

inhibition [1]: Active
inhibition [2]: Active
inhibition [3]: Active
SMILES: Cc1cc(/C=C/C(=O)c2ccc(C(=O)N[C@@H](Cc3ccccc3)C(=O)N[C@@H](CC(C)C)B(O)O)cc2)cc(C)c1O
inhibition (J774.A1): Active
Activity [4]: Toxic
Activity (Mus musculus): Active
Activity (Colon [5]): inactive
Activity (Colon [6]): Active
Activity (Intestine): Active
